# UHRF1 MBD2 ctr: UHRF1 methyl-DNA binding inhibition. Q96T88. UHRF1 binding to methylated oligo, TR-FRET. inhibition, % at 4.4 µM. actives 0.75% (n = 370,000); in the data active = inhibition above about 21%;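 note: UHRF1 SRA domain binding a hemimethylated CpG hairpin DNA probe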
# Target sequence (Q96T88 whole entry, looked up, the tested form may be a part): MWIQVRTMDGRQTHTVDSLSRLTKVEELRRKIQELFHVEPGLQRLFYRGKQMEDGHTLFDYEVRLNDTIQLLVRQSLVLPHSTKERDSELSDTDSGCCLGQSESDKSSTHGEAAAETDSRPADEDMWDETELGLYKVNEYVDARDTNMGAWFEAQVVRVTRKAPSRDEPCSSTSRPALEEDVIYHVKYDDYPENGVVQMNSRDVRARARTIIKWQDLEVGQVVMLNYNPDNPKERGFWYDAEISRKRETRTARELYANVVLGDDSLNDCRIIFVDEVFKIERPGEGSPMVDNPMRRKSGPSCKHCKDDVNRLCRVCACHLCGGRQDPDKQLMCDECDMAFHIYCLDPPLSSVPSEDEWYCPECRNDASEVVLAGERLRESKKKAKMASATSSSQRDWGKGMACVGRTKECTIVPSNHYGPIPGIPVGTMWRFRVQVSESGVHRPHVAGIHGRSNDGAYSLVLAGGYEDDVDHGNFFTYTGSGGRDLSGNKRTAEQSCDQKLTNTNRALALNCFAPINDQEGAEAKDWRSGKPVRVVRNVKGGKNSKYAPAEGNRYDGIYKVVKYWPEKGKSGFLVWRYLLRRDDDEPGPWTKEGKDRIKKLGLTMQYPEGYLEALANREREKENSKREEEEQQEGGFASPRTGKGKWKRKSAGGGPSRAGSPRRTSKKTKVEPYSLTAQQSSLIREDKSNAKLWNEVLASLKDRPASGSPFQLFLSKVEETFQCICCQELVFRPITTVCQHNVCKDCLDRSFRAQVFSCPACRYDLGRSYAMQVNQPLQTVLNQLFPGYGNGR
# MBD2 DNA inh: blocks human MBD2 binding to methylated DNA. TR-FRET, MBD2 binding to methylated oligonucleotide. actives 0.31% (n = 370,000). inhibition, % at 4.4 µM. Q9UBB5; in the data active = inhibition above about 13%
# Pemphigus Ab inh: blocks pemphigus antibody binding to human desmoglein-3; actives 0.48% (n = 310,000); AID 588358; DSG3-coupled beads, scFv-anti-DSG3-GFP binding, flow cytometry; stronger effect = lower value; binding (percent of control), % at 10 µM;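 active = binding more than 3 SD below its plate's average and above zero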;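 note: hits lower antibody fragment binding to DSG3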
# DNMT1 inh: DNMT1 (human) enzyme inhibition; actives 0.83% (n = 360,000); DNMT1 molecular beacon, Hinp1I cleavage, fluorescence; inhibition (reported as % activation of signal), % at 10 µM; in the data active = inhibition above about 50%
# NS3 helicase inh: HCV NS3 helicase inhibition; actives 0.56% (n = 290,000); AID 1800; inhibition, % at 10.9 µM; NS3 helicase DNA unwinding, Cy5 molecular beacon fluorescence;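 active = inhibition above the mean of all tested compounds plus 3 SD, set per campaign, cut at about 35% in these data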
#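 Assay system – hepatitis C virus NS3 helicase domain fragment enzyme · Buffer or medium – MOPS pH 6.5, MgCl2, DTT, Tween20, BSA · Reagent – Cy5/quencher beacon DNA duplex and ATP to start · Compound – single 10.9 µM dose · Timing – 1 h at 25 °C · Technique – Cy5 beacon fluorescence read at start and 1 h · Measure – % inhibition of unwinding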
# SUMO1 PPI mod: alters human SUMO1 binding to SIM partners | P63165 | SUMO1 binding to a labelled peptide, TR-FRET, 1 h | inhibition, % at 20 µM | actives 0.33% (n = 360,000); in the data active = inhibition above about 37%
# Numbers stand for hits; n = inactive; x = not tested or not shown. An excerpt weighted towards active compounds, which were near 2.5% of everything screened.
SMILES,UHRF1 MBD2 ctr,MBD2 DNA inh,Pemphigus Ab inh,DNMT1 inh,NS3 helicase inh,SUMO1 PPI mod
Cc1ccccc1CC1(CO)CCCN(C(=O)c2ccc(F)cc2)C1 (stereo not given),n,n,x,n,n,n
COC(=O)c1ccc2c(c1)C(=O)/C(=C/c1ccc(O)cc1)O2,n,n,n,n,n,47
COc1ccc(S[C@]2(C(=O)N3CCCC3)CC(=O)N(c3ccccc3OC)[C@@H]2c2ccc(OC)cc2)cc1,n,n,x,x,x,x
Cc1nn2c(=O)[nH]cnc2c1Cl,n,n,n,n,x,n
COc1ccc(N2CCN(C(=O)c3ccc4c(c3)[nH]c(=S)n3c5ccccc5nc43)CC2)cc1,43.3,n,x,x,n,x
CCC(C)(C)C1CCc2[nH]nc(C(=O)O)c2C1 (stereo not given),n,n,n,n,x,n
COc1ccccc1-c1cnc(C(O)c2cc(Cl)cc(Cl)c2)[nH]1 (stereo not given),21.9,n,x,n,x,n
O=C(CN1C(=O)CC(c2ccccc2)S(=O)(=O)c2ccccc21)N1CCCCC1 (stereo not given),24,n,n,n,n,n
c1ccc(-c2nc(-n3nc4ccccc4n3)nc3ccccc23)cc1,n,n,n,n,n,n
C[C@H]1CNCCN1c1ccc(N2CCS(=O)(=O)CC2)c(C#N)c1,n,n,x,x,x,x
Cc1sc2nc3c4ccccc4c(NCc4ccco4)nn3c(=O)c2c1C,n,n,n,n,n,75
CCn1cc(C(=O)NCCCN2CCN(C)CC2)c(=O)c2cc(S(=O)(=O)N3CCc4ccccc4C3)ccc21,41,n,n,n,n,n
O=S(=O)(Nc1ccc(N2CCOCC2)cc1)c1ccc(Cl)s1,n,n,n,n,n,n
O=C(NCCc1ccccc1Cl)C1CCC(=O)N(Cc2ccc(Cl)cc2)C1 (stereo not given),n,n,n,n,n,n
O=C(C=Cc1ccccc1O)c1ccccc1O,n,n,n,n,x,n
N#CCc1cccnc1Sc1ccc(Cl)cc1,26.1,n,n,n,x,n
Oc1ccc(/C=N/Nc2nc(-c3cccnc3)nc3ccccc23)c(O)c1,n,n,78,n,n,n
CC(=O)c1c[nH]c(C(=O)NCC2CCCO2)c1 (stereo not given),n,n,n,n,n,n
O=C(Nc1ccc2oc(-c3cccnc3)nc2c1)c1ccc(Br)o1,n,n,n,n,n,38
O=c1c2cc(C(F)(F)F)ccc2sn1-c1ccccc1,n,n,68.1,n,x,n
O=C(NCCc1ccccc1)c1ccc2nc(-c3ccco3)c(-c3ccco3)nc2c1,x,x,x,105,n,n
CC(Cc1cccnc1)NC(=O)CCc1nnc(-c2ccccc2)o1 (stereo not given),n,n,x,n,n,n
CC1CCC(NC(=O)c2cc(S(=O)(=O)N3CCCCC3)c[nH]2)CC1 (stereo not given),n,n,n,n,n,n
Cn1c(SCC(=O)Nc2ccc3nc(SCC(=O)N4CCCC4)sc3c2)nnc1-c1ccc(N)cc1,x,x,n,n,n,63.1
O=C1NC(C(=O)O)=CC(c2ccc([N+](=O)[O-])cc2)N1 (stereo not given),n,n,n,n,n,n
SMILES,UHRF1 MBD2 ctr,MBD2 DNA inh,Pemphigus Ab inh,DNMT1 inh,NS3 helicase inh,SUMO1 PPI mod
CN(C)C(=S)NC(=O)C(c1ccccc1)c1ccccc1,n,n,-12,n,n,n
CCOc1ccc(NC(=O)CN2C(=O)COc3ccccc32)cc1,n,n,n,n,n,n
O=C(OCC(=O)N1CCCC1)c1ccccc1O,n,n,x,n,n,n
Cc1cccc(NC(=O)CNCC(=O)Nc2cccc(C)c2C)c1C,n,n,n,n,n,n
C[C@@H]1CN([C@@H](C)CO)C(=O)CCCn2cc(nn2)CO[C@H]1CN(C)C(=O)NC1CCCCC1,20.7,n,x,x,x,x
NSc1nc(N)c2nc(-c3ccccc3)c(-c3ccccc3)nc2n1,n,n,67,n,n,n
C=CCN(C(=O)Nc1ccccc1)C1CC(=O)N(c2ccc(OC)cc2)C1=O (stereo not given),n,n,n,n,n,n
Cc1ccc(-c2nc(Nc3ccccc3)n[nH]2)cc1,n,n,37,n,n,n
CCCCn1c(N)c(N(CCOC)C(=O)CN2C(=O)c3ccccc3C2=O)c(=O)[nH]c1=O,n,n,n,n,n,n
COc1ccc(CCC(=O)N2c3ccccc3N=C(c3ccc(C(F)(F)F)cc3)C2C(=O)NC(C)(C)C)cc1 (stereo not given),n,n,x,x,x,n
NC(=S)n1[nH]c(-c2ccc([N+](=O)[O-])cc2)c(N=Nc2cccc([N+](=O)[O-])c2)c1=O,n,n,n,n,n,87.6
COc1ccc(NS(=O)(=O)c2ccc3c(c2)[C@H]2C=CC[C@H]2[C@@H](c2ccc(C(=O)O)cc2)N3)cc1,n,n,n,86.6,n,52.9
COC(=O)CC1=NN(c2nc3ccccc3s2)C(=O)/C1=C/N(C)C,79,n,n,n,n,n
O=C1OC(/C=C/c2ccccc2)=NC/1=C/C=C/c1ccccc1,n,n,n,n,n,n
CC(C)c1ccccc1NC(=O)C1C2C=CC(C2)C1C(=O)O (stereo not given),n,n,n,n,n,n
COc1ccc(-c2cc3c(=O)n(CC(=O)NCCCN4CCC(N5CCCCC5)CC4)nc(C)n3n2)cc1,n,n,n,n,n,n
COc1cc(NC(=O)CN2C(=O)COc3ccccc32)cc(OC)c1,21.0,n,n,n,x,n
COc1ccc(N2CSC3=C(C#N)C(c4cc(OC)c(OC)cc4OC)CC(=O)N3C2)c(OC)c1 (stereo not given),n,n,n,n,66.5,n
COc1ccc(Cc2nnc(NC(=O)C3CC(=O)N(c4ccc(OC)cc4)C3)s2)cc1 (stereo not given),n,n,n,n,n,n
CCCC(=O)Nc1ccc2c(c1)C(=O)N(C)[C@H]1CC[C@@H](CC(=O)OC)O[C@@H]1CO2,n,n,x,x,x,x
O=C(Nc1ccc(-c2nc3ccccc3c(=O)o2)cc1)c1ccco1,21,n,n,n,n,n
O=C(O)/C=C/c1ccccc1[N+](=O)[O-],n,n,n,n,n,n
Cc1nn(CC(=O)O)c(C)c1[N+](=O)[O-],n,n,n,n,n,n
COc1cc(F)ccc1-c1cc(C(=O)NCc2cc(C(F)(F)F)cc(C(F)(F)F)c2)[nH]n1,n,n,x,n,x,n
CSc1nc2ccc(NC(=O)c3cccs3)cc2s1,n,n,28,n,x,n
Cc1ccc(S(=O)(=O)Cn2nnnc2C(C(C)C)N2CCc3ccccc3C2)cc1 (stereo not given),x,x,n,n,n,n
COc1cc(/C=C2\SC(=S)N(C(C(=O)O)c3ccccc3)C2=O)cc(OC)c1OC (stereo not given),n,n,n,n,n,n
COc1ccc(CCCNC(=O)C2CCC(=O)N(Cc3ccc(Cl)cc3)C2)cc1 (stereo not given),25.6,n,n,n,n,n

# Screening data from PubChem BioAssay.
